From ChEMBL document CHEMBL4138319, “Discovery, Synthesis, Pharmacological Profiling, and Biological Characterization of Brintonamides A-E, Novel Dual Protease and GPCR Modulators from a Marine Cyanobacterium” (J Med Chem, 2018)
Active and inactive are the calls of the source. The rule behind the calls is not given here. Square brackets hold non-standard residues; d marks the D form. Peptide text beside a SMILES is read from it. * marks the point of attachment. X1 = CC[C@H](C)[C@@H](OC(=O)/C=C/c1ccccc1)C(=O)*; dNMeF = CN[C@H](Cc1ccccc1)C(=O)O; NMeL = CN[C@@H](CC(C)C)C(=O)O

Legend:
[1] = target: T1, Kallikrein-7 (Homo sapiens, UniProt P49862); test: Mixed type inhibition of kallikrein 7 (unknown origin) using fluorescently labeled peptide substrate by fluorescence assay based Michaelis-Menten kinetic plot analysis
[2] = tested on: MDA-MB-231; test: Antiproliferative activity against human MDA-MB-231 cells after 48 hrs by MTT assay; type: functional, cell-based; conditions: Homo sapiens, MDA-MB-231, 48 h; read-out: IC50
Procedure, shortened: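 MDA-MB-231 cells are grown in DMEM with 10% FBS and seeded at 10,000 cells/well for 24 h. Cells are then exposed to graded compound concentrations or DMSO for 48 h. Viability is measured by MTT.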

[3] = target: T1, Kallikrein-7; test: Inhibition of recombinant human kallikrein 7 assessed as decrease in cleavage of E-cadherin at 10 uM after 30 mins or 2 hrs by silver staining based SDS-PAGE analysis
[4] = tested on: MDA-MB-468; test: Antimigratory activity against human MDA-MB-468 cells at 0.1 to 10 uM after 48 hrs; type: functional, cell-based
Procedure, shortened: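 Transwell migration through an 8 μm pore membrane. 5000 MDA-MB-468 cells in DMEM with 10% FBS are treated with graded compound concentrations or solvent on both sides for 48 h at 37 °C. Migrated cells are stained with crystal violet and counted. Run in triplicate.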

[5] = target: T2, Atypical chemokine receptor 3 (Homo sapiens, UniProt P25106); test: Agonist activity at human CXCR7 expressed in CHOK1 cells assessed as induction of beta-arrestin recruitment at 10 uM by chemiluminescence method; type: functional, cell-based
[6] = target: T3, Substance-K receptor (Homo sapiens) (UniProt P21452); test: Antagonist activity at human TACR2 expressed in CHOK1 cells assessed as substance P-induced beta-arrestin recruitment at 10 uM pre-incubated for 30 mins before substance P stimulation for 90 or 180 mins by chemiluminescence method; type: functional, cell-based; parameters: scale not given: the % may be the effect or the level left
T3 sequence (whole entry): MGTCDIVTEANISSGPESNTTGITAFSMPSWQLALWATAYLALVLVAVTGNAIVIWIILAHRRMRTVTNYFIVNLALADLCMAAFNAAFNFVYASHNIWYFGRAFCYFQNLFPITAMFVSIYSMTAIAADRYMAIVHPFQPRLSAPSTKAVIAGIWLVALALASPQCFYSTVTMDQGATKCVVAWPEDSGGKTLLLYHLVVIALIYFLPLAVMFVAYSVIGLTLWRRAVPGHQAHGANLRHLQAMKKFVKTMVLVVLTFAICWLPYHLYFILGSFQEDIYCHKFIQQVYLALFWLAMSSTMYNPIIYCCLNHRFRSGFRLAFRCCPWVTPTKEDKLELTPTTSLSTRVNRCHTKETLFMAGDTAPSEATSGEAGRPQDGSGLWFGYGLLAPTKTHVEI

[7] = target: T4, Somatostatin receptor type 3 (Homo sapiens, UniProt P32745); test: Antagonist activity at human SSTR3 expressed in HEK293 cells assessed as [Tyr1]-somatostatin 14-induced beta-arrestin recruitment at 10 uM pre-incubated for 30 mins before [Tyr1]-somatostatin 14 stimulation for 90 or 180 mins by chemiluminescence method; type: functional, cell-based; parameters: scale not given: the % may be the effect or the level left
[8] = target: T2, Atypical chemokine receptor 3; test: Agonist activity at human CXCR7 expressed in CHOK1 cells assessed as induction of beta-arrestin recruitment by chemiluminescence method; type: functional, cell-based
Procedure, shortened: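 PathHunter β-arrestin enzyme-fragment complementation assay in cells stably co-expressing ProLink-tagged GPCR and enzyme-acceptor-tagged β-arrestin. Sample is added to cells and incubated 90 or 180 min at 37 °C or room temperature, with 1% final vehicle. Detection reagent is added for 1 h at room temperature and chemiluminescence is read. % activity is taken relative to vehicle and maximal control ligand. Dose-response: 10 points, 3-fold dilutions from 20 μM, in duplicate.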

[9] = target: T5, C-C chemokine receptor type 10 (Homo sapiens, UniProt P46092); test: Antagonist activity at human CCR10 expressed in human U2OS cells assessed as inhibition of CCL27-induced beta-arrestin recruitment pre-incubated for 30 mins before CCL27 stimulation for 90 or 180 mins by chemiluminescence method; type: functional, cell-based
T5 sequence (P46092 whole entry): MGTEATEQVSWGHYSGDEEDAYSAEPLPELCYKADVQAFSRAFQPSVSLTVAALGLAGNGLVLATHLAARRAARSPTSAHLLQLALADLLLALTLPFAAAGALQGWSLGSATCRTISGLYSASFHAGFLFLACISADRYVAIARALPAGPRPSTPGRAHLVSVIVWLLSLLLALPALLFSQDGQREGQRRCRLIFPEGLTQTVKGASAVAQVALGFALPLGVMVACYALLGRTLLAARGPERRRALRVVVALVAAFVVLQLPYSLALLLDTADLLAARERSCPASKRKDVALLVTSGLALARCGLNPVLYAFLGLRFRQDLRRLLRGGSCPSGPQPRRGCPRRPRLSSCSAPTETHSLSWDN
Procedure, shortened: (§1)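 PathHunter β-arrestin complementation assay, antagonist mode. Cells co-express ProLink-tagged GPCR and enzyme-acceptor-tagged β-arrestin and are pre-incubated with sample for 30 min at 37 °C or room temperature. Dose-response: 10 points, 3-fold dilutions from 20 μM, in duplicate.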

[10] = target: T6, Oxytocin receptor (Homo sapiens, UniProt P30559); test: Antagonist activity at human OXTR expressed in CHOK1 cells assessed as oxytocin-induced beta-arrestin recruitment pre-incubated for 30 mins before oxytocin stimulation for 90 or 180 mins by chemiluminescence method; type: functional, cell-based; procedure, shortened: as §1
T6 sequence (P30559 whole entry): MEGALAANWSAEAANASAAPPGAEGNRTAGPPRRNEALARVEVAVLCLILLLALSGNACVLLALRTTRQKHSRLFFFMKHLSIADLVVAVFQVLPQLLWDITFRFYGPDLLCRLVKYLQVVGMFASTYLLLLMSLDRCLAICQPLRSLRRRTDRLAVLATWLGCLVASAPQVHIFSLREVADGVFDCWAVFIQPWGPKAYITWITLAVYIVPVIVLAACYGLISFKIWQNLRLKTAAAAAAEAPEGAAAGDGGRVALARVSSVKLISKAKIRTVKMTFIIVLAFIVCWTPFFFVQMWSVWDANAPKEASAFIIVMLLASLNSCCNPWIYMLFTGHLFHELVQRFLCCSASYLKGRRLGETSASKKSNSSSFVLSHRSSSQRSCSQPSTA

[11] = target: T4, Somatostatin receptor type 3; test: Antagonist activity at human SSTR3 expressed in HEK293 cells assessed as [Tyr1]-somatostatin 14-induced beta-arrestin recruitment pre-incubated for 30 mins before [Tyr1]-somatostatin 14 stimulation for 90 or 180 mins by chemiluminescence method; type: functional, cell-based; procedure, shortened: as §1
[12] = tested on: MDA-MB-231; test: Antiproliferative activity against siCCR10 knockdown human MDA-MB-231 cells after 48 hrs by MTT assay; type: functional
Procedure, shortened: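 MDA-MB-231 cells are incubated with 50 nM CCR10 siRNA, which gives 60% knockdown confirmed by RT-qPCR. Proliferation is compared with negative-control siRNA, mean ± SD, n = 3.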

[13] = tested on: MDA-MB-231; test: Antimigratory activity against human MDA-MB-231 cells at 10 uM after 48 hrs by transwell migration assay relative to control; type: functional
[14] = target: T1, Kallikrein-7; test: Inhibition of kallikrein 7 (unknown origin) using fluorescently labeled peptide substrate by fluorescence assay
Procedure, shortened: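 KLK7 follow-up: 10-dose titrations, 3-fold serial dilution from 100 μM, in duplicate, with gabexate mesylate as positive control. Fluorescence from the labeled peptide substrate is monitored over time, and the initial linear slope (signal/min) is used to derive IC50.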

T1 sequence (P49862 30-253 limits assumed): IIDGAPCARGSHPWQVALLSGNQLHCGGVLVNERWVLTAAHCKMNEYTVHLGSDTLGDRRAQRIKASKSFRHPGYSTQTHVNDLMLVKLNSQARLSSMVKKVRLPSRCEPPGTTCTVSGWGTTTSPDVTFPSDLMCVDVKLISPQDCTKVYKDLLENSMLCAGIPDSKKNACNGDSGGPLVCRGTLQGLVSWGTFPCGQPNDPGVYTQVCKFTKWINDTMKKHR
T4 sequence (P32745 whole entry): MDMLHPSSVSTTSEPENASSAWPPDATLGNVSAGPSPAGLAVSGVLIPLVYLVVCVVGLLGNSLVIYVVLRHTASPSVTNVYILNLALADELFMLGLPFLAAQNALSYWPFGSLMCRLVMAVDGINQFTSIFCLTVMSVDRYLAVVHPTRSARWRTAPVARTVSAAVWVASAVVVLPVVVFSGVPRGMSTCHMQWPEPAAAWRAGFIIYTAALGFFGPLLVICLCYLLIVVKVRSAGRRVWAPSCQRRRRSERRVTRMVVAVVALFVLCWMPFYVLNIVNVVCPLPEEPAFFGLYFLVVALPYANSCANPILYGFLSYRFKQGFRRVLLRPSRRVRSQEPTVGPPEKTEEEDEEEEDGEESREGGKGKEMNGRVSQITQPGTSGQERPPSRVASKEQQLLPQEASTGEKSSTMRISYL
T2 sequence (P25106 whole entry): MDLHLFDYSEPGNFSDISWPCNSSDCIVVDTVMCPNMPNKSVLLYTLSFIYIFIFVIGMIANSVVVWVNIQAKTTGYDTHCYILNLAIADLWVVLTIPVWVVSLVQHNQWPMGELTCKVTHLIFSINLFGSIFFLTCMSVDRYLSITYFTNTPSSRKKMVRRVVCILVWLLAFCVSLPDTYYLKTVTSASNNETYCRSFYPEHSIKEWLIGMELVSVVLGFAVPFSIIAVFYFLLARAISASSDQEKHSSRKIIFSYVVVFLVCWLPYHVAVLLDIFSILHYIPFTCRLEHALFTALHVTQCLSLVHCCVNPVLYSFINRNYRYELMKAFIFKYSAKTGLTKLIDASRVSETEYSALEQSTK

## CC[C@H](C)[C@@H](OC(=O)/C=C/c1ccccc1)C(=O)N1CCC[C@H]1C(=O)NCC(=O)N(C)[C@@H](CC(C)C)C(=O)N[C@@H](C)C(=O)N(C)[C@H](Cc1ccccc1)C(=O)N1CCC[C@H]1C(=O)OC (X1-PG[NMeL]A[dNMeF]P-OMe)
[1]
  inhibition: Active
[2]
  IC50: 16.7 µM
[3]
  inhibition: Active
[4]
  Activity: Active
[5]
  Activity: 86%
[6]
  Activity: 97%
[7]
  Activity: 77%
[8]
  EC50: 3.97 µM
[9]
  IC50: 0.44 µM
[10]
  IC50: 6.78 µM
[11]
  IC50: 3.12 µM
[12]
  Activity: 10%
[13]
  Activity: 60%
[14]
  inhibition: Active
